# Calls of active or inactive are those of the source. No cut-off for these calls is given here.
# Legend:
# [1] = Stability in rat plasma assessed as compound degradation incubated for 6 hrs by quadrupole mass spectrometry coupled UFLC analysis; assay type: ADME, cell-free
# How it was run: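 Compound at 1 μM was incubated in rat plasma at 37 °C for 0, 1, 2 and 6 h. Remaining concentration was measured by LC/MS/MS.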
# [2] = MRT (total) in overnight-fasted Wistar rat at 0.5 mg/kg, po measured upto 7 hrs by quadrupole mass spectrometry coupled UFLC analysis; assay type: ADME, organism-based; settings: in vivo
# How it was run: (§1)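 Conscious, freely moving male Wistar rats received compound in saline at 4 mL/kg, either i.v. via jugular vein at 0.1 mg/kg or by oral gavage at 0.5 mg/kg. Cannula blood was sampled up to 7 h and plasma measured by LC-MS/MS. Analysis was noncompartmental (trapezoidal AUC); Cmax and tmax were taken as observed, and t1/2 from log-linear terminal regression over at least 3 points. Mean ± SD, n = 5.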
# [3] = Cmax in overnight-fasted Wistar rat at 0.5 mg/kg, po measured upto 7 hrs by quadrupole mass spectrometry coupled UFLC analysis; assay type: ADME, organism-based; parameters: route oral, dose 0.5 mg/kg, time <=7; settings: in vivo; how it was run: as §1
# [4] = tested on: SARS-CoV-2; test: Antiviral activity against SARS coronavirus 2 infected in African green monkey Vero cells assessed as blockade of viral proliferation at 25 uM incubated for 48 hrs by cytopathic effect assay; assay type: functional, organism-based; settings: Severe acute respiratory syndrome coronavirus 2
# [5] = Half life in overnight-fasted Wistar rat at 0.1 mg/kg, iv measured upto 7 hrs by quadrupole mass spectrometry coupled UFLC analysis; assay type: ADME, organism-based; settings: in vivo; how it was run: as §1
# [6] = tested on: SARS-CoV-2; test: Antiviral activity against SARS coronavirus 2 infected in African green monkey Vero cells assessed as reduction in total viral RNA upto 25 uM measured after 24 hrs post-infection by qRT-PCR analysis; assay type: functional, organism-based; settings: Severe acute respiratory syndrome coronavirus 2, dose microM <=25, time 24.0 hrs
# How it was run: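 Total viral RNA in treated, SARS-CoV-2-infected Vero cells was quantified by qPCR. Values are mean ± SEM of three independent experiments.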
# [7] = Drug metabolism in rat hepatocytes assessed as CYP450-catalysed oxidative pathway mediated metabolite formation at 10 uM incubated upto 2 hrs by LC/UV/MS analysis; assay type: ADME, cell-based, Hepatocyte
# How it was run: (§2)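 Hepatocytes were suspended at 6 × 10^5 viable cells/mL in KHB buffer and given compound at 10 μM. Incubation was 0 and 2 h at 37 °C under 5% CO2, stopped with acetonitrile. After centrifugation, supernatant metabolites were analysed by LC/UV/MS.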
# [8] = Cytotoxicity against African green monkey Vero cells assessed as cell viability incubated for 24 hrs by MTT assay; assay type: toxicity, cell-based; settings: chlorocebus sabaeus
# How it was run: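 Vero cells were seeded at 1.0 × 10^4 cells/well and cultured overnight at 37 °C. Compound was added for 24 h, and viability was measured by MTT assay with absorbance at 570 nm.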
# [9] = Drug metabolism in human hepatocytes assessed as amide hydrolysis mediated HC-7 metabolite formation at 10 uM incubated upto 2 hrs by LC/UV/MS analysis; assay type: ADME, cell-based, Hepatocyte; how it was run: as §2
# [10] = Drug metabolism in rat hepatocytes assessed as amide hydrolysis mediated HC-5 metabolite formation at 10 uM incubated upto 2 hrs by LC/UV/MS analysis; assay type: ADME, cell-based, Hepatocyte; how it was run: as §2
# [11] = Inhibition of recombinant C-terminal His-tagged SARS coronavirus 1 3CL protease using Boc-Abu-Tle-Leu-Gln-AMC as substrate incubated for 5 mins by Cheng-Prusoff equation analysis; parameters: species or system Severe acute respiratory syndrome-related coronavirus
# [12] = AUC (0 to infinity) in overnight-fasted Wistar rat at 0.1 mg/kg, iv measured upto 7 hrs by quadrupole mass spectrometry coupled UFLC analysis; assay type: ADME, organism-based; parameters: route intravenous, dose 0.1 mg/kg, time <=7; settings: in vivo
# How it was run: (§3)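 Male Wistar rats, conscious and unrestrained, were given the compound in saline at 4 mL/kg, either as an i.v. bolus via the left jugular vein or by oral gavage. Heparinized blood was drawn from a cannula at set times up to 7 h and the plasma analysed by LC-MS/MS. AUC0–7 and AUC0–∞ came from noncompartmental trapezoidal analysis; mean ± SD, n = 5.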
# [13] = tested on: SARS-CoV-2; test: Antiviral activity against SARS coronavirus 2 infected in African green monkey Vero cells assessed as blockade of viral proliferation at 10 uM incubated for 48 hrs by cytopathic effect assay; assay type: functional, organism-based; settings: Severe acute respiratory syndrome coronavirus 2
# [14] = Half life in overnight-fasted Wistar rat at 0.5 mg/kg, po measured upto 7 hrs by quadrupole mass spectrometry coupled UFLC analysis; assay type: ADME, organism-based; settings: in vivo; how it was run: as §1
# [15] = Protein binding in human plasma incubated for 6 hrs by quadrupole mass spectrometry coupled UFLC analysis; assay type: ADME, cell-free; settings: read-out: PPB
# [16] = biological target: T1, Cytochrome P450 2C8 (Homo sapiens, UniProt P10632); test: Inhibition of CYP2C8 in human liver microsome at 10 uM; assay type: toxicity; settings: microsomes
# T1 sequence (P10632 whole entry): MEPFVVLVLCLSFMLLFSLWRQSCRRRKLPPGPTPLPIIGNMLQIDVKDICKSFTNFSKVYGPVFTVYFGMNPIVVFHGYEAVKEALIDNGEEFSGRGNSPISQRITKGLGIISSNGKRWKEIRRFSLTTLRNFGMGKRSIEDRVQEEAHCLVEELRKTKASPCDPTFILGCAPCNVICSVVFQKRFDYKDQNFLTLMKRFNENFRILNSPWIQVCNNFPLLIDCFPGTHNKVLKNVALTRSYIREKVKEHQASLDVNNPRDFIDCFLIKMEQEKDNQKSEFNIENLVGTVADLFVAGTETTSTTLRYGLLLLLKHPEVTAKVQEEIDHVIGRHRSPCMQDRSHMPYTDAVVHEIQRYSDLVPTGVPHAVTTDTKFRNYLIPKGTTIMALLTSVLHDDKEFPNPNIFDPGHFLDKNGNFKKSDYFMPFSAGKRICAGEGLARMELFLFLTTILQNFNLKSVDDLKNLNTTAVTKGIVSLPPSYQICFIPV
# How it was run: (§4)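 Human liver microsomes (0.1 mg protein/mL) were mixed with compound at 10 μM and probe substrates in phosphate buffer pH 7.4: tacrine (CYP1A2), paclitaxel (2C8), tolbutamide (2C9), dextromethorphan (2D6) and midazolam (3A4). Reactions were started with an NADPH-generating system, run 10 min at 37 °C and stopped with acetonitrile. Metabolites were measured by LC/MS/MS and activity expressed as % remaining versus the no-inhibitor control.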
# [17] = Drug metabolism in human hepatocytes assessed as amide hydrolysis mediated HC-6 metabolite formation at 10 uM incubated upto 2 hrs by LC/UV/MS analysis; assay type: ADME, cell-based, Hepatocyte; how it was run: as §2
# [18] = biological target: T2, Cytochrome P450 1A2 (Homo sapiens, UniProt P05177); test: Inhibition of CYP1A2 in human liver microsome at 10 uM; assay type: toxicity; settings: microsomes; how it was run: as §4
# T2 sequence (P05177 whole entry): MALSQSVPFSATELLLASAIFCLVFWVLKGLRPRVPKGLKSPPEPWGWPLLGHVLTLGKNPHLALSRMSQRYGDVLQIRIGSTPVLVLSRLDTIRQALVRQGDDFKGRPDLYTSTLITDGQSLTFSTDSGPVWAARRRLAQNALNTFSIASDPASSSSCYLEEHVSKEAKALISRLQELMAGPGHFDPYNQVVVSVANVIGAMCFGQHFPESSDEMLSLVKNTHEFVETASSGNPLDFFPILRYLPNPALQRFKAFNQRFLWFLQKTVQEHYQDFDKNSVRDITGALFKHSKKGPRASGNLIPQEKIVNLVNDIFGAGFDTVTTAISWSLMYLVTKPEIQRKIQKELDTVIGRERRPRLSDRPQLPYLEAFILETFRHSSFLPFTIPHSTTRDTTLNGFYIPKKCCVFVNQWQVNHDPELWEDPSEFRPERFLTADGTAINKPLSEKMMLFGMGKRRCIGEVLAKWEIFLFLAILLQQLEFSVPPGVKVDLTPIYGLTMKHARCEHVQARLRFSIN
# [19] = AUC (0 to 7 hrs) in overnight-fasted Wistar rat at 0.1 mg/kg, iv measured upto 7 hrs by quadrupole mass spectrometry coupled UFLC analysis; assay type: ADME, organism-based; parameters: route intravenous, dose 0.1 mg/kg, time <=7; settings: in vivo; how it was run: as §3
compound,measurement,setting,value
COc1cccc2[nH]c(C(=O)N[C@@H](CC(C)C)C(=O)N[C@@H](C[C@@H]3CCNC3=O)C(=O)c3nc4ccccc4s3)cc12,Stability,[1],Stable
same,MRT,[2],13.2 h
same,Cmax,[3],1.08 ng/mL
same,Activity,[4],Active
same,half-life,[5],2.97 h
same,Activity,[6],Active
same,Drug metabolism,[7],Metabolite_Detected
same,CC50 at 24 h,[8],> 100000 nM
same,Drug metabolism,[9],Metabolite_Detected
same,Drug metabolism,[10],Metabolite_Detected
same,Ki,[11],6.3 nM
same,AUC(0-inf),[12],0.0197 µg·h/mL
same,Activity,[13],Active
same,half-life,[14],9.64 h
same,fraction unbound at 6 h,[15],0.01
same,inhibition (INH),[16],Active
same,Drug metabolism,[17],Metabolite_Detected
same,inhibition (INH),[18],Active
same,AUC(0-t),[19],0.0193 µg·h/mL

# From ChEMBL document CHEMBL5042480, “3CL Protease Inhibitors with an Electrophilic Arylketone Moiety as Anti-SARS-CoV-2 Agents” (J Med Chem, 2022)
